Published values pooled from the literature.
Lines come from different studies, so protocols differ.
Organism: Plasmodium falciparum
Read-out: parasite growth

| SMILES | test | system | setting | IC50 |
| --- | --- | --- | --- | --- |
| CCCCCCCCNC(C)C(O)c1ccc(SC(C)C)cc1 (stereo not shown) | SYBR Green | 3D7 | blood stage | 0.807 µM |
| CCC1=C(CC)/C(=C/c2[nH]c(Cc3ccc(Cl)cc3)cc2Cc2ccc(Cl)cc2)N=C1c1ccc[nH]1 | SYBR Green | D6 | 72 h, blood stage | 0.0796 µM |
| N=C(CC(O)c1nc2cc(F)ccc2c2ccc(F)cc12)Nc1ccc(F)cc1 (stereo not shown) | ELISA | DD2 | 72 h, drug-resistant strain, blood stage | 0.936 µM |
| CC1=C(C)/C(=C/c2cc(-c3ccc(Cl)cc3)c(C)[nH]2)N=C1c1ccc[nH]1 | SYBR Green | D6 | 72 h, blood stage | > 2.5 µM |
| N=C(CC(O)c1nc2ccccc2c2ccc(Br)cc12)Nc1ccc(F)cc1 (stereo not shown) | ELISA | DD2 | 72 h, drug-resistant strain, blood stage | 0.0463 µM |
| O=C1C(O)=C([C@H]2CC[C@H](c3ccc(Cl)cc3)CC2)C(=O)c2ccccc21 | SYBR Green | D6 | 72 h, blood stage | 0.000106 µM |
| N=C(CC(O)c1nc2ccccc2c2ccc(Cl)cc12)Nc1ccc(F)cc1 (stereo not shown) | ELISA | 3D7 | 72 h, blood stage | 0.0187 µM |
| CC1=C(C)/C(=C/c2cc(Cc3ccc(Cl)cc3)c(C)[nH]2)N=C1c1ccc[nH]1 | SYBR Green | D6 | 72 h, blood stage | 0.602 µM |
| Cc1ccc(N(CC2=NCCN2)c2cccc(O)c2)cc1 | – | NF54 | blood stage | 36.6 µM |
| CCCCCCCCCCCCCCCCCC(=O)O | SYBR Green | 3D7 | 48 h, blood stage | 7.66 mg/L |
| N=C(CC(O)c1cc2c(F)cc(F)cc2c2cc(C(F)(F)F)ccc12)Nc1ccc(Br)cc1 (stereo not shown) | ELISA | 3D7 | 72 h, blood stage | 0.0061 µM |
| CN(Cc1cnc2nc(N)nc(N)c2n1)c1ccc(C(=O)N[C@@H](CCC(=O)O)C(=O)O)cc1 | – | NF54 | blood stage | 0.0515 µM |
| CCN(CC)CCCC(C)Nc1ccnc2cc(Cl)ccc12 (stereo not shown) | – | – | 72 h, blood stage | 0.0282 µM |
| N=C(CC(O)c1cc2c(F)cc(F)cc2c2cc(C(F)(F)F)ccc12)Nc1ccc(F)c(F)c1 (stereo not shown) | ELISA | 3D7 | 72 h, blood stage | 0.0072 µM |
| CCCCCCOc1ccc2c(=O)c3c([nH]c2c1)CCCC3 | SYBR Green | D6 | 72 h, blood stage | 0.000447 µM |
| COc1ccc2cc1Oc1ccc(cc1)C[C@H]1c3c(cc4c(c3Oc3cc5c(cc3OC)CCN(C)[C@@H]5C2)OCO4)CCN1C | SYBR Green | 3D7 | blood stage | 0.664 µM |
| COC1=C(OC)/C(=C/c2[nH]c(Cc3ccc(Cl)cc3)cc2Cc2ccc(Cl)cc2)N=C1c1ccc[nH]1 | SYBR Green | D6 | 72 h, blood stage | > 2.5 µM |
| CNCC[C@H](Oc1cccc2ccccc12)c1cccs1 | SYBR Green | 3D7 | blood stage | 0.233 µM |
| N=C(CC(O)c1nc2ccccc2c2ccccc12)Nc1ccc(F)cc1 (stereo not shown) | ELISA | 3D7 | 72 h, blood stage | 0.123 µM |
| CCC1=C(CC)/C(=C/c2cc(Cc3ccc(OC(F)(F)F)cc3)c(C)[nH]2)N=C1c1ccc[nH]1 | SYBR Green | D6 | 72 h, blood stage | 0.265 µM |
| N=C(CC(O)c1cc2cccnc2c2cccnc12)Nc1ccc(F)cc1 (stereo not shown) | ELISA | DD2 | 72 h, drug-resistant strain, blood stage | 8.78 µM |
| CCN(CC)CCCC(C)Nc1ccnc2cc(Cl)ccc12 (stereo not shown) | SYBR Green | 3D7 | blood stage | 0.0224 µM |
